The source of these data is publication PMC12510370 (Chemical Science, 2025).

pIC50: −log10 of the molar value. Read-outs that look alike come from different tables or passages of the source.

Common to all, as to assay type: cell-based
The test system of one assay is A549 cells. The experiment in a line: MTT. The method in brief: (§1)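 MTT assay on A549, HeLa and MRC9 cells, with cells kept in the dark or irradiated at 450 nm (15.5 mW cm−2, 15 min). […] IC50 values were derived for dark and light conditions. For A549 and HeLa, PI = IC50,dark/IC50,light.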
The subject of assay [1] is HeLa cells. Nature of the assay: MTT. The procedure, abridged: as §1
The subject of the next assay is normal MRC9 cells. Nature of the assay: MTT. The procedure, abridged: as §1
In assay [2] the test system is HeLa cells. Nature of the assay: Mitochondrial membrane potential with JC-1. As to conditions: 50 μM, 15 min, positive control. The method in brief:
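HeLa cells were untreated, given CCCP (50 μM, 15 min) as positive control, or treated with the test compound (4.5 nM, 24 h). Treated cells were then kept in the dark for 24 h or irradiated (450 nm, 15.5 mW cm−2, 15 min) and incubated 24 h more. Staining used JC-1 (2 μg mL−1, 20 min; λex 488 nm; monomer emission 510–530 nm, J-aggregate emission 590–610 nm).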

Usually pIC50 stands for the negative decadic logarithm of the IC50, by convention in mol/L. As to “1-phenyl-5-thioxo-5,6-dihydro-[1,2,4]triazolo[1,5-c]quinazolin-1-ium-2-thiolate [p-Httqt]”, the negative logarithm of the IC50 (pIC50) in the assay on A549 cells (read-out: IC50,dark, A549, in the dark) is less than 4.00; in the assay with A549 cells (read-out: IC50,light, A549, irradiation at 450 nm (15.5 mW cm^−2, 15 min)), less than 4.00; with HeLa cells [1] (read-out: IC50,dark, in the dark), less than 4.00; with HeLa cells [1] (read-out: IC50,light, irradiation at 450 nm (15.5 mW cm^−2, 15 min)), less than 4.00; in the assay with normal MRC9 cells (read-out: IC50,dark, MRC9, in the dark), less than 4.00; with normal MRC9 cells (read-out: IC50,light, MRC9, irradiation at 450 nm (15.5 mW cm^−2, 15 min)), less than 4.00.

With `N#CC(C#N)=NNc1cccc(Cl)c1` [CCCP, carbonyl cyanide m-chlorophenyl hydrazone], the “mitochondrial membrane potential (JC-1)” value in the assay on HeLa cells [2] is given as “reduced the intensity of the red channel”.
